According to ChEMBL document CHEMBL1125581 (J Med Chem, 1991):
pKi: −log10 of the molar value.

Columns and labels:
[1] = biological target: Muscarinic acetylcholine receptor M3 (Rattus norvegicus, UniProt P08483); assay: Inhibition of binding of [3H]N-methylscopolamine to muscarinic acetylcholine receptor M3 of transfected rat A9L cells.; type: cell-based
[2] = biological target: T1, Muscarinic acetylcholine receptor M2 (Rattus norvegicus, UniProt P10980); assay: Inhibition of binding of [3H]N-methylscopolamine to muscarinic acetylcholine receptor M2 of rat heart tissue membrane.; type: tissue-based
T1 sequence (P10980 whole entry): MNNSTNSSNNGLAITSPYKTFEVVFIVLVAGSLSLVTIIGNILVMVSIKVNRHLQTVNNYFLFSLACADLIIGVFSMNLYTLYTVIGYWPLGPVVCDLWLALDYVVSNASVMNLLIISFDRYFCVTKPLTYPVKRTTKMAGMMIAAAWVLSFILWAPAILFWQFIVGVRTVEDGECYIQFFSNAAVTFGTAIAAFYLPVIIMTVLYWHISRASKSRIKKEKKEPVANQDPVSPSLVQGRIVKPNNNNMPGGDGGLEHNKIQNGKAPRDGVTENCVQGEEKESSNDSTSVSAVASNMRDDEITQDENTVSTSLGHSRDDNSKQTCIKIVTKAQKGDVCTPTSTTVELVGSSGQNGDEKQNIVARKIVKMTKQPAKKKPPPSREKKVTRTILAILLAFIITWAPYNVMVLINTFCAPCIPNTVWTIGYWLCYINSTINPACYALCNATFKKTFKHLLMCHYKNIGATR
In short: (§1)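 Rat heart membranes (150–300 μg protein) incubated 90 min at 37 °C in DMEM-Hepes with 0.5 nM [3H]NMS and varied unlabeled analogue concentrations. Bound radioligand collected by rapid GF/B filtration, washed with ice-cold 0.9% NaCl, and scintillation counted. Nonspecific binding with 1 μM atropine subtracted. Ki values come from one to three determinations, each in triplicate.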

[3] = biological target: T2, Muscarinic acetylcholine receptor M1 (Rattus norvegicus, UniProt P08482); assay: Inhibition of binding of [3H]N-methylscopolamine to muscarinic acetylcholine receptor M1 of transfected rat A9L cells.; type: cell-based
T2 sequence (P08482 whole entry): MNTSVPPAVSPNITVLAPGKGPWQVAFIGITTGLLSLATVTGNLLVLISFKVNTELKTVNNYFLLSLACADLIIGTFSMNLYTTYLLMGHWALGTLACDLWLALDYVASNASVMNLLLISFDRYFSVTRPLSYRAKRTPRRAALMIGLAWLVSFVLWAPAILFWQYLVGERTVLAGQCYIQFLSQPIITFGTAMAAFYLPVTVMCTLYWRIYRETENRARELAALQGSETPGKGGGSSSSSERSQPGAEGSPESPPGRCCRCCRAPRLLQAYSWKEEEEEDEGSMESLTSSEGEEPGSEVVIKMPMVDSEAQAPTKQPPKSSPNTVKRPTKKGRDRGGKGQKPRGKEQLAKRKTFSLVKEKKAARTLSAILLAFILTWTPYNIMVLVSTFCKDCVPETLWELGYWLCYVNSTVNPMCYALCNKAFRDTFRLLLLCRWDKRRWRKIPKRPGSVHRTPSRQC

[4] = biological target: T3, Muscarinic acetylcholine receptor M4 (Rattus norvegicus, UniProt P08485); assay: Inhibition of binding of [3H]N-Methyl-scopolamine to muscarinic acetylcholine receptor M4 of rat […] NG108-15 cells; type: cell-based
T3 sequence (P08485 whole entry): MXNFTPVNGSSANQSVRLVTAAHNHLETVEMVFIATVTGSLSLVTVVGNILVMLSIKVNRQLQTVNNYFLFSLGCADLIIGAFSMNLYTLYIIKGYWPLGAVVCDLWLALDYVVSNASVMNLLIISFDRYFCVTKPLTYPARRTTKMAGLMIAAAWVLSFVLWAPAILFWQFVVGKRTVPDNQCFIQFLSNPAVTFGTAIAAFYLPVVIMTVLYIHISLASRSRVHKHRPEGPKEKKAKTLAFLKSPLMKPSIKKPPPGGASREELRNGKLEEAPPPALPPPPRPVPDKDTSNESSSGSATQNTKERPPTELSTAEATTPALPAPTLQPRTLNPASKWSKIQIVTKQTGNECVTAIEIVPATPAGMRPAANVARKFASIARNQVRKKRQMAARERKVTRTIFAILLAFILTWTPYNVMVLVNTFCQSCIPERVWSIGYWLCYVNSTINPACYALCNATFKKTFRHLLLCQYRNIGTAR

[5] = biological target: T2, Muscarinic acetylcholine receptor M1; assay: Inhibition of binding of [3H]N-Methyl-scopolamine to Muscarinic acetylcholine receptor M1 of transfected A9L cells.; type: cell-based
In short: (§2)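 Confluent A9L (transfected m1/m3) or NG108-15 (m4) cultures were lysed in 2 mM Tris-HCl pH 7.1/1 mM EDTA, 30 min, 2 °C, then homogenized. Crude membranes were spun at 50000g. Membranes (150–300 μg protein) were incubated with 0.5 nM [3H]NMS and varied analogue in DMEM-Hepes for 90 min at 37 °C, then filtered. Nonspecific binding was set with 1 μM atropine. Ki values are from 1–3 triplicate determinations.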

[6] = biological target: T1, Muscarinic acetylcholine receptor M2; assay: Inhibition of binding of [3H]N-Methyl-scopolamine to Muscarinic acetylcholine receptor M2 of rat heart tissue membranes.; type: cell membranes, Membrane; in short: as §1
[7] = biological target: T2, Muscarinic acetylcholine receptor M1; assay: The compound was tested for the inhibition of binding of [3H]N-Methyl-scopolamine to muscarinic acetylcholine receptor M1 of transfected A9L cells.; type: cell-based; in short: as §2

Muscarinic acetylcholine receptor M3, sequence (P08483 whole entry): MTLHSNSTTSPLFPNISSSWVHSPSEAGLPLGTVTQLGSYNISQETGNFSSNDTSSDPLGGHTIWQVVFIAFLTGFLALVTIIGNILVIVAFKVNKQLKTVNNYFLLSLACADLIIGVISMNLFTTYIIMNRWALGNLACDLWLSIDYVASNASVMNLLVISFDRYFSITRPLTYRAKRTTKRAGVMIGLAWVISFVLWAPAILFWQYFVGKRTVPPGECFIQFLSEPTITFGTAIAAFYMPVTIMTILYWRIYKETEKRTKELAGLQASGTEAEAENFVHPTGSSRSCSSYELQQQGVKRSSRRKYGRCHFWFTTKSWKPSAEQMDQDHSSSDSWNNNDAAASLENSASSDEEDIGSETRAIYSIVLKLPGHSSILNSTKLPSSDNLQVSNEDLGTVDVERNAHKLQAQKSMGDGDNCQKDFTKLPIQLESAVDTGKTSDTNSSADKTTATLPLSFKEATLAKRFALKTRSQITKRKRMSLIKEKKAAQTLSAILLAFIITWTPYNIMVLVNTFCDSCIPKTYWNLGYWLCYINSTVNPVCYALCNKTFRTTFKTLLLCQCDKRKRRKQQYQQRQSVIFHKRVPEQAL

SMILES | pKi [1] | pKi [2] | pKi [3] | pKi [4] | pKi [5] | pKi [6] | pKi [7]
NCCCCCCCCCCN1CCN(CC(=O)N2c3ccccc3C(=O)Nc3cccnc32)CC1 |  |  |  |  | 7.80 | 7.93 | 
CC(C)(C)OC(=O)NCCCC(=O)NCCN1CCN(CC(=O)N2c3ccccc3C(=O)Nc3cccnc32)CC1 | 5.39 | 5.48 | 5.32 |  |  |  | 
NCCCCN1CCN(CC(=O)N2c3ccccc3C(=O)Nc3cccnc32)CC1 |  | 5.76 | 5.51 |  |  |  | 
O=C1Nc2cccnc2N(C(=O)CN2CCN(Cc3ccccc3)CC2)c2ccccc21 | 6.62 | 6.62 | 6.48 | 6.66 |  |  | 
O=C1Nc2cccnc2N(C(=O)CN2CCN(C(=S)Nc3ccccc3)CC2)c2ccccc21 | < 4.00 | < 4.00 | < 4.00 | < 4.00 |  |  | 
NCCCC(=O)NCCN1CCN(CC(=O)N2c3ccccc3C(=O)Nc3cccnc32)CC1 | 4.94 | 5.20 | 5.02 |  |  |  | 
C#CCN1CCN(CC(=O)N2c3ccccc3C(=O)Nc3cccnc32)CC1 |  | 5.86 | 5.78 |  |  |  | 
O=C1Nc2cccnc2N(C(=O)CN2CCN(CCCCCN3C(=O)c4ccccc4C3=O)CC2)c2ccccc21 |  | 7.70 | 7.22 |  |  |  | 
CCN(CC)CCCCCCCCCCN1CCN(CC(=O)N2c3ccccc3C(=O)Nc3cccnc32)CC1 |  |  |  |  | 8.52 | 7.87 | 
CN1CCN(CC(=O)N2c3ccc(S(=O)(=O)NCCN)cc3C(=O)Nc3cccnc32)CC1 | < 4.52 |  | < 4.52 |  |  |  | 
CC(C)(C)OC(=O)NCCCCNC(=O)c1ccc(CN2CCN(CC(=O)N3c4ccccc4C(=O)Nc4cccnc43)CC2)cc1 | 5.46 | 5.96 | 5.77 |  |  |  | 
CC(=O)N1CCN(CC(=O)N2c3ccccc3C(=O)Nc3cccnc32)CC1 | < 4.00 | < 4.00 | < 4.00 | < 4.00 |  |  | 
O=C1Nc2cccnc2N(C(=O)CN2CCN(CCO)CC2)c2ccccc21 | 5.02 | 5.49 | 5.24 |  |  |  | 
CC(=O)NCCCCCCCCCN1CCN(CC(=O)N2c3ccccc3C(=O)Nc3cccnc32)CC1 |  |  |  |  | 7.28 | 7.30 | 
CC(C)(C)OC(=O)NCCNC(=O)c1ccc(CN2CCN(CC(=O)N3c4ccccc4C(=O)Nc4cccnc43)CC2)cc1 |  | 5.60 |  |  |  |  | 
NCCC(=O)NCCN1CCN(CC(=O)N2c3ccccc3C(=O)Nc3cccnc32)CC1 | 5.18 | 5.23 | 5.36 |  |  |  | 
CN1CCN(CC(=O)N2c3ccc(S(=O)(=O)NCCNC(=O)OC(C)(C)C)cc3C(=O)Nc3cccnc32)CC1 | < 4.52 |  | < 4.52 |  |  |  | 

The next lines start with the values.

pKi [1] | pKi [2] | pKi [3] | pKi [4] | pKi [5] | pKi [6] | pKi [7] | SMILES
5.44 | 6.02 | 5.86 | 5.98 |  |  |  | NCCNC(=O)c1ccc(CN2CCN(CC(=O)N3c4ccccc4C(=O)Nc4cccnc43)CC2)cc1
5.36 |  | 5.36 |  |  |  |  | CN1CCN(CC(=O)N2c3cc(CO)ccc3C(=O)Nc3cccnc32)CC1
4.97 | 5.05 | 5.02 |  |  |  |  | CC(=O)NCCCC(=O)NCCN1CCN(CC(=O)N2c3ccccc3C(=O)Nc3cccnc32)CC1
< 4.00 | < 4.00 | < 4.00 | < 4.00 |  |  |  | O=C1Nc2cccnc2N(C(=O)CN2CCN(C(=O)c3ccccc3)CC2)c2ccccc21
5.21 | 5.22 | 4.88 |  |  |  |  | CC(C)(C)OC(=O)NCCC(=O)NCCN1CCN(CC(=O)N2c3ccccc3C(=O)Nc3cccnc32)CC1
 | 5.87 | 5.88 |  |  |  |  | NCCCCCCN1CCN(CC(=O)N2c3ccccc3C(=O)Nc3cccnc32)CC1
5.44 | 4.96 | 5.33 |  |  |  |  | CSc1ccc2c(c1)C(=O)Nc1cccnc1N2C(=O)CN1CCN(C)CC1
5.71 | 5.52 | 5.92 | 5.55 |  |  |  | NCCN1CCN(CC(=O)N2c3ccccc3C(=O)Nc3cccnc32)CC1
 |  |  |  | 8.48 | 7.66 |  | COc1ccccc1CNCCCCCCCCCCN1CCN(CC(=O)N2c3ccccc3C(=O)Nc3cccnc32)CC1
< 4.00 | 4.46 | 4.40 |  |  |  |  | CC(=O)NCCC(=O)NCCN1CCN(CC(=O)N2c3ccccc3C(=O)Nc3cccnc32)CC1
8.16 | 7.30 | 8.74 | 7.76 |  |  |  | Cc1scc2c1N(C(=O)CN1CCN(C)CC1)c1ccccc1NC2=O [TELENZEPINE]
 | 6.08 | 5.74 |  |  |  |  | O=C1Nc2cccnc2N(C(=O)CN2CCN(CCCN3C(=O)c4ccccc4C3=O)CC2)c2ccccc21
 |  |  |  | 7.12 | 7.37 |  | CC(=O)NCCCCCCCCCCN1CCN(CC(=O)N2c3ccccc3C(=O)Nc3cccnc32)CC1
 | 5.29 | 5.41 |  |  |  |  | NCCCN1CCN(CC(=O)N2c3ccccc3C(=O)Nc3cccnc32)CC1
< 4.52 |  | < 4.52 |  |  |  |  | CC(=O)NCCNS(=O)(=O)c1ccc2c(c1)C(=O)Nc1cccnc1N2C(=O)CN1CCN(C)CC1
 |  |  |  |  |  | 5.05 | CN1CCN(CC(=O)N2c3ccccc3C(=O)N(CCCCCCC#N)c3cccnc32)CC1
 |  |  |  | 7.74 | 7.74 |  | O=C1Nc2cccnc2N(C(=O)CN2CCN(CCCCCCN3C(=O)c4ccccc4C3=O)CC2)c2ccccc21
 |  |  |  | 7.70 | 7.59 |  | NCCCCCCCCN1CCN(CC(=O)N2c3ccccc3C(=O)Nc3cccnc32)CC1
7.34 | 7.67 | 7.43 | 7.63 |  |  |  | CC(C)(C)OC(=O)NCCCCCCN1CCN(CC(=O)N2c3ccccc3C(=O)Nc3cccnc32)CC1
 |  |  |  | 7.62 | 7.62 |  | NCCCCCCCCCN1CCN(CC(=O)N2c3ccccc3C(=O)Nc3cccnc32)CC1
 |  |  |  | 7.18 | 7.24 |  | NCCCCCCCN1CCN(CC(=O)N2c3ccccc3C(=O)Nc3cccnc32)CC1
< 4.00 | < 4.00 | < 4.00 | < 4.00 |  |  |  | CS(=O)(=O)N1CCN(CC(=O)N2c3ccccc3C(=O)Nc3cccnc32)CC1
 | 5.23 | 5.93 |  |  |  |  | NCCCCCN1CCN(CC(=O)N2c3ccccc3C(=O)Nc3cccnc32)CC1
< 4.52 | < 4.52 | < 4.52 |  |  |  |  | CN1CCN(CC(=O)N2c3ccc(S(N)(=O)=O)cc3C(=O)Nc3cccnc32)CC1
6.01 | 5.60 | 6.17 | 5.59 |  |  |  | CC(=O)NCCN1CCN(CC(=O)N2c3ccccc3C(=O)Nc3cccnc32)CC1
6.92 | 7.05 | 6.77 | 6.68 |  |  |  | O=C1Nc2cccnc2N(C(=O)CN2CCN(CCCCN3C(=O)c4ccccc4C3=O)CC2)c2ccccc21
